Hits are enriched below; roughly 2.1% of the tested compounds scored in any of these assays.
APJ antag: antagonists of human apelin receptor APJ, primary screen, CHO-K1 cells, beta-arrestin complementation, luminescence. P35414. inhibition, % at 20 µM. 330,000 tested, 0.32% active;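 active = inhibition above about 40% at 20 µM, limit read from the data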;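 also: cells challenged with 10 nM apelin-13 agonist together with compound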
APJ agonist: agonists of human apelin receptor APJ, primary screen, CHO-K1 cells, PathHunter beta-arrestin, luminescence; activation, % at 20 µM; 330,000 tested, 0.11% active; P35414; AID 2520, 2010; 0% DMSO wells, 100% apelin;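 active = activation more than six SD over the plate average, tested at 20 µM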
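assay system = CHO-K1 APJ beta-arrestin complementation cell line | input = cell density 1000 per well | dosing = compound 20 µM once, DMSO 1% | timing = compound 90 min 25 °C, reagent 1 h | measured by = luminescence from split beta-galactosidase complementation, Galacton Star/Emerald II substrate | read-out basis = APJ agonist activity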
CCR6 antag: CCR6 receptor antagonists, primary screen, cell-based, CHO-K1, luminescence, beta-arrestin, uHTS; C-C chemokine receptor type 6 (Homo sapiens), P51684; CHO-K1 CCR6 PathHunter beta-arrestin, CCL20-stimulated; inhibition, % at 20 µM; 340,000 tested, 0.49% active;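 active = compounds whose inhibition of the agonist-driven luminescence signal at 20 µM reaches about 50%, limit read from the data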;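 also: cells stimulated with CCL20 at 14 nM final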
CXCR6 inh: CXCR6 receptor inhibitors, primary screen, cell-based, beta-arrestin, luminescence, CHO-K1 PathHunter, 1536-well; C-X-C chemokine receptor type 6 (Homo sapiens), O00574; inhibition, % at 20 µM; 360,000 tested, 0.36% active; in the data active = inhibition above about 34%, passing the limit was not always enough;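 also: antagonist mode with CXCL16 agonist at 10 nM final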
m5-HT2A agonist: mouse Htr2a agonists via beta-arrestin recruitment, primary screen, cell-based, luminescence; activation, % at 7.6 µM; 360,000 tested, 0.66% active; CHO-K1 mHTR2A beta-arrestin complementation; percent of 30 µM serotonin response; 5-hydroxytryptamine receptor 2A (Mus musculus), P35363;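 active = activation above a run cutoff, the mean activation of all tested compounds plus 3 SD, cut at about 14% in these data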
EBI2 antag: EBI2 receptor antagonists, beta-arrestin recruitment, primary screen, cell-based, luminescence, 7a,25-OHC stimulation, uHTS; G-protein coupled receptor 183 (Homo sapiens), P32249; 7a,25-OHC stimulated; inhibition, % at 5 µM; 360,000 tested, 0.81% active; AID 651636, 2012; in the data active = inhibition above about 38%;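 also: enzyme fragment complementation signal reports receptor beta-arrestin coupling in cells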
Target sequence (P32249 whole entry, looked up, the tested form may be a part): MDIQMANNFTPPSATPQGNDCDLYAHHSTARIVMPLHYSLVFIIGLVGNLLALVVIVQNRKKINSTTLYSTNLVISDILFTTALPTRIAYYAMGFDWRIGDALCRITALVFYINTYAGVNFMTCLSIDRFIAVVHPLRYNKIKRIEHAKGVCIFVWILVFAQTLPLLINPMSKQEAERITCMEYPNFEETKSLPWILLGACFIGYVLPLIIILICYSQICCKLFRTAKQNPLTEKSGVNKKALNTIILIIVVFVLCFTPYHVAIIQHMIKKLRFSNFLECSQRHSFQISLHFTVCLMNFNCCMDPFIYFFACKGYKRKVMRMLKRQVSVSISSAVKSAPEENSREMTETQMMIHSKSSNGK
MOR ag counter: OPRM1 agonists via beta-arrestin recruitment, confirmation, counter-screen for mouse HTR2A agonist project, cell-based, luminescence, single concentration; shares compounds with m5-HT2A agonist; U2OS OPRM1 beta-arrestin PathHunter; DMSO 0%, DAMGO 9.3 µM 100%; activation, % at 9.3 µM; 2,300 tested, 5.3% active; AID 624380, 2012;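 active = mean activation above the mean of DMSO-only wells plus 3 SD, cut at about 0.5% in these data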
HTR2A ag conf: mouse HTR2A agonists, beta-arrestin recruitment, confirmation, cell-based, luminescence, CHO-K1 PathHunter, triplicate; shares compounds with m5-HT2A agonist; DMSO 0%, 30 µM serotonin 100%; activation, % at 7.6 µM; 2,300 tested, 19% active; AID 624381, 2012;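 active = mean activation across triplicates above the hit threshold derived in the original primary screen, cut at about 15% in these data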
Each line names hits and unclear results; the compound was inactive in the other large screens (follow-up assays come after a bar, where shown).

COc1nnc(-c2ccc(N3CCCCC3)c(NC(=O)COc3ccccc3)c2)c2ccccc12	none (no result: APJ antag, APJ agonist)
CCOC(=O)C1=C(CNCc2ccc(C)cc2)NC(=O)NC1c1cc(C)ccc1C (centres undefined)	none
CCOc1ccccc1C(=O)N[C@H](C(=O)NNC(=O)c1cccs1)C(C)C	none
CCCCN1C(=O)CC2CCOC21C (centres undefined)	m5-HT2A agonist 21 (no result: APJ antag, APJ agonist, CCR6 antag) | MOR ag counter inactive | HTR2A ag conf inactive
CCC1CCCCN1Cc1nc2c(c(=O)n(C)c(=O)n2C)n1CC(C)C (centres undefined)	none
CC(C)(C)n1nnnc1C(c1cccnc1)N1CCN(c2cccc(C(F)(F)F)c2)CC1 (centres undefined)	none
CC1CCc2c(sc(Nc3nc4c(F)cccc4s3)c2C(N)=O)C1 (centres undefined)	m5-HT2A agonist 19 | MOR ag counter inactive | HTR2A ag conf inactive
Cc1cc(C(=O)Nc2cc(C)n(Cc3ccc(Cl)cc3)n2)no1	none
COc1cccc(NC(=O)c2cncs2)c1	none
O=S(=O)(c1ccc(NC(=S)NCCc2ccccc2)cc1)N1CCOCC1	none
O=C(c1cc2nc(-c3ccco3)cc(C(F)(F)F)n2n1)N1CCCc2ccccc21	m5-HT2A agonist 23 | MOR ag counter inactive | HTR2A ag conf inactive
O=C(c1cc(-c2ccco2)on1)N1CCN(c2ccccc2)CC1	m5-HT2A agonist 30 | MOR ag counter inactive | HTR2A ag conf inactive
CCOc1ccc(CCNC(=O)c2cccc(NC3=NC4CS(=O)(=O)CC4S3)c2)cc1 (centres undefined)	m5-HT2A agonist 17.8 | MOR ag counter inactive | HTR2A ag conf inactive
N#C/C(=N\Nc1ccc(Cl)cc1)C(=O)c1ccccc1	none
COc1ccc(/C=C/C(=O)NCc2cccnc2)cc1	none
C=CCSc1nsc(NC(=O)Nc2ccc(F)cc2)n1	m5-HT2A agonist 17 | MOR ag counter 0.8 | HTR2A ag conf 29
FC(F)Oc1cccc(NC(=S)N2CCN(c3ccccn3)CC2)c1	none
Cc1cccc(C2CN(C)CCc3c2cc(O)c(O)c3Cl)c1 (centres undefined)	m5-HT2A agonist 22 | MOR ag counter inactive | HTR2A ag conf 34
Cn1nnc(NC(=S)NC(=O)c2ccc3ccccc3c2)n1	none (no result: APJ antag, APJ agonist, CCR6 antag)
N#C/C=C(/N)N1CCN(c2ccc(Cl)c(Cl)c2)CC1	m5-HT2A agonist 35 | MOR ag counter inactive | HTR2A ag conf 19
S=c1[nH]nc(CSCc2ccccc2Cl)n1C1CCCCC1	m5-HT2A agonist 29.3 (no result: APJ antag, APJ agonist) | MOR ag counter inactive | HTR2A ag conf inactive
COc1ccccc1CNC(=O)CN(C)S(=O)(=O)c1ccc(F)cc1	none
COc1cc(Br)cc(CN2CCN(c3ncccn3)CC2)c1O	m5-HT2A agonist 33 | MOR ag counter inactive | HTR2A ag conf 106
CCOCC(=O)N1CCC(Cc2ccccc2)CC1	none
CCN(CC)CCNC(=O)c1ccc2c(c1NCCO)C(=O)c1ccccc1C2=O	none
O=C(CN(c1cccc(Cl)c1)S(=O)(=O)c1ccc(Cl)cc1)NCc1ccccn1	none
COc1cc(NC(=O)C2CC(c3ccccc3Cl)=NO2)cc(OC)c1OC (centres undefined)	m5-HT2A agonist 18 | MOR ag counter inactive | HTR2A ag conf inactive
COc1ccc(/C=C(/CC(=O)Nc2ccccc2)c2nc3ccccc3s2)cc1	none
Cc1ccc(CN2CCN(c3ncccn3)CC2)o1	m5-HT2A agonist 30 | MOR ag counter inactive | HTR2A ag conf 60
COc1cc2c(c(OC)c1OC)-c1ccc(N(C)CC(OC)OC)c(=O)cc1[C@@H](NC(C)=O)CC2	m5-HT2A agonist 25 | MOR ag counter inactive | HTR2A ag conf inactive
CCN(C(=O)C1CCN(S(=O)(=O)c2cccc3nonc23)CC1)c1ccccc1	m5-HT2A agonist 15 | MOR ag counter inactive | HTR2A ag conf inactive
O=[N+]([O-])c1cccc(-c2ccc(/C=N/NC(=S)NCc3ccco3)o2)c1	m5-HT2A agonist 20 | MOR ag counter inactive | HTR2A ag conf inactive
COc1cc(/C=N/NC(=O)c2cccc([N+](=O)[O-])c2)ccc1OCc1ccccc1	none
C/C(CC(=O)Nc1ccc(N(C)C)cc1)=N\NC(=O)c1ccccc1Cl	m5-HT2A agonist 16 (no result: APJ antag, APJ agonist, CCR6 antag) | MOR ag counter 0.9 | HTR2A ag conf inactive
CCOC(=O)C1CCCN(C(=O)c2cccc3ccccc23)C1 (centres undefined)	m5-HT2A agonist 17 | MOR ag counter inactive | HTR2A ag conf inactive
Cn1cc([N+](=O)[O-])c(C(=O)N/N=C/c2ccc([N+](=O)[O-])cc2)n1	m5-HT2A agonist 20 | MOR ag counter inactive | HTR2A ag conf 37
COc1cc2c(cc1O)C(Cc1ccc(O)cc1)[N+](C)([O-])CC2 (centres undefined)	none
CC(O)CCC(=O)NCCNC(=O)CCC(C)O (centres undefined)	m5-HT2A agonist 20 | MOR ag counter inactive | HTR2A ag conf inactive
Cc1ccc(COc2cccc(/C=N/NC(=O)c3nnn(-c4nonc4N)c3C)c2)cc1	none
CCCc1cc(CCC)n2nc(N)nc2n1	m5-HT2A agonist 15 (no result: APJ antag, APJ agonist, CCR6 antag) | MOR ag counter inactive | HTR2A ag conf inactive
C=CCN1CCc2c(cc(O)c(O)c2Cl)C(c2ccccc2)C1 (centres undefined)	m5-HT2A agonist 60 | MOR ag counter inactive | HTR2A ag conf 148
COc1ccc(C)c2sc(N(CCN(C)C)C(=O)/C=C/c3cccs3)nc12	m5-HT2A agonist 24 | MOR ag counter 1.0 | HTR2A ag conf inactive
Cc1ccc(-c2ccnc(=S)[nH]2)cc1	m5-HT2A agonist 15 | MOR ag counter inactive | HTR2A ag conf inactive
COc1ccc(CNC(=O)N2CCN(c3cccc(C)c3C)CC2)cc1OC	none
O=C(c1ccccc1C(=O)N1CCN(c2ccccc2)CC1)N1CCN(c2ccccc2)CC1	m5-HT2A agonist 22 | MOR ag counter inactive | HTR2A ag conf inactive
COc1cc(/C=C2/SC(=S)N(Cc3ccccc3)C2=O)cc(Cl)c1O	none (no result: APJ antag, APJ agonist)

Compound activity: PubChem, several laboratories
